Here are results for 36 molecules from ChEMBL document CHEMBL1126842, “Inhibition of herpes simplex virus type 1 ribonucleotide reductase by substituted tetrapeptide derivatives” (J Med Chem, 1993).

pIC50: −log10 of the molar value. Where a SMILES comes first, the peptide text is derived from it. [ ]: non-standard residue; d: D form. The star is where a group is joined. ξ: configuration not given here. Asp(3,3-Me2) = CC(C)(C(=O)O)[C@H](N)C(=O)O; Cyclohexanecarbonyl = O=C(C1CCCCC1)*; Butanoyl(2-Et) = CCC(CC)C(=O)*; Thr(3ξ) = CC(O)[C@H](N)C(=O)O; Tle = CC(C)(C)[C@H](N)C(=O)O; Leu(ol) = CC(C)C[C@H](N)CO; Isovaleryl = CC(C)CC(=O)*; Isobutyryl = CC(C)C(=O)*; Piperidide = C1CCN(*)CC1; Pyrrolidide = C1CCN(*)C1; X1 = CC(C)C(C(=O)*)C(C)C; Bn = c1ccc(C*)cc1

Test system in one experiment: not listed separately
The experiment can be described thus: Inhibition of Herpes simplex virus type 1 ribonucleotide reductase. The format is functional, Human alphaherpesvirus 1. In short, it runs like this: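 IC50 taken as the mean of at least three separate determinations, with standard deviation from the mean reported; one entry came from a single determination.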
Usually pIC50 stands for −log10 of the IC50, conventionally taken in molar units. A low value points to a high IC50. As for `CC[C@H](C)[C@H](NC(C)=O)C(=O)N[C@@H](CC(=O)N1CCCC1)C(=O)N[C@@H](CC(=O)O)C(=O)N[C@@H](CC(C)C)C(=O)O` (Ac-ID(Pyrrolidide)DL-OH), the pIC50 is less than 3.00.

The molecule `CCC(CC)C(=O)N[C@H](C(=O)N[C@@H](CC(=O)N1CCCC1)C(=O)N[C@@H](CC(=O)O)C(=O)N[C@@H](C)C(=O)O)C(C)(C)C` ({Butanoyl(2-Et)}-[Tle]D(Pyrrolidide)DA-OH) had a pIC50 of less than 3.00.

As to `CCC(CC)C(=O)N[C@H](C(=O)N[C@@H](CC(=O)N1CCCC1)C(=O)N[C@@H](CC(=O)O)C(=O)N[C@@H](CC(C)C)C(=O)O)[C@@H](C)O` ({Butanoyl(2-Et)}-TD(Pyrrolidide)DL-OH), the pIC50 is 5.36.

Molecule `CCC(CC)C(=O)N[C@H](C(=O)N[C@@H](CC(=O)N1CCCC1)C(=O)N[C@@H](CC(=O)O)C(=O)N[C@@H](CC(C)C)C(=O)O)[C@@H](C)CC` ({Butanoyl(2-Et)}-ID(Pyrrolidide)DL-OH) had a pIC50 of 5.82.

For `CCOC(=O)C[C@H](NC(=O)[C@@H](NC(=O)C(CC)CC)C(C)(C)C)C(=O)N[C@@H](CC(=O)O)C(=O)N[C@@H](CC(C)C)C(=O)O` ({Butanoyl(2-Et)}-[Tle]D(OEt)DL-OH), the pIC50 was 5.33.

On to `CCC(CC)C(=O)N[C@H](C(=O)N[C@@H](CC(=O)N1CCCC1)C(=O)N[C@H](C(=O)N[C@@H](CC(C)C)C(=O)O)C(C)(C)C(=O)O)C(C)(C)C` ({Butanoyl(2-Et)}-[Tle]D(Pyrrolidide)[Asp(3,3-Me2)]L-OH), for which the pIC50 was 6.74. This pIC50 is 1.41 log units higher than that of the molecule before.

`CCC(CC)C(=O)N[C@H](C(=O)N[C@@H](CC(=O)C1CCCC1)C(=O)N[C@@H](CC(=O)O)C(=O)N[C@@H](CC(C)C)C(=O)O)C(C)(C)C` gave a pIC50 of 5.89.

As to `CCC(CC)C(=O)N[C@H](C(=O)N[C@@H](CC(=O)N1CCCC1)C(=O)N[C@@H](CC(=O)O)C(=O)N[C@H](CO)CC(C)C)C(C)(C)C` ({Butanoyl(2-Et)}-[Tle]D(Pyrrolidide)D[Leu(ol)]), the pIC50 was 5.25.

For `CC[C@H](C)[C@H](NC(=O)CC(C)C)C(=O)N[C@@H](CC(=O)N1CCCC1)C(=O)N[C@@H](CC(=O)O)C(=O)N[C@@H](CC(C)C)C(=O)O` (Isovaleryl-ID(Pyrrolidide)DL-OH), the pIC50 was 5.52. Compared with the last molecule, the pIC50 is 0.27 log units higher.

Consider `CCC(CC)C(=O)N[C@H](C(=O)N[C@@H](CC(=O)N1CCCC1)C(=O)N[C@@H](CC(=O)O)C(=O)N[C@@H](CC(C)C)C(=O)O)C(C)(C)C` ({Butanoyl(2-Et)}-[Tle]D(Pyrrolidide)DL-OH), for which the negative logarithm of the IC50 (pIC50) was 6.22.

The molecule `CCC(CC)C(=O)NCC(=O)N[C@@H](CC(=O)N1CCCC1)C(=O)N[C@@H](CC(=O)O)C(=O)N[C@@H](CC(C)C)C(=O)O` ({Butanoyl(2-Et)}-GD(Pyrrolidide)DL-OH) gave a pIC50 of 4.11.

`CCC(CC)C(=O)N[C@H](C(=O)N[C@@H](CC(=O)N1CCCC1)C(=O)N[C@@H](CC(=O)O)C(=O)N[C@H](CO)CC1CCCCC1)C(C)(C)C` showed a pIC50 of 5.09.

For `CC[C@H](C)[C@H](NC(=O)C(C(C)C)C(C)C)C(=O)N[C@@H](CC(=O)N1CCCC1)C(=O)N[C@@H](CC(=O)O)C(=O)N[C@@H](CC(C)C)C(=O)O` (X1-ID(Pyrrolidide)DL-OH), the pIC50 was 5.70.

As to `CCC(CC)C(=O)N[C@H](C(=O)N[C@@H](CC(=O)N1CCCC1)C(=O)N[C@@H](CC(=O)O)C(=O)N[C@@H](CC(C)C)C(=O)O)C(C)OCc1ccccc1` (stereo partly drawn) ({Butanoyl(2-Et)}-[Thr(3ξ)](Bn)D(Pyrrolidide)DL-OH), the pIC50 was 5.51.

Turning to `CC[C@H](C)[C@H](NC(=O)C1CCCCC1)C(=O)N[C@@H](CC(=O)N1CCCC1)C(=O)N[C@@H](CC(=O)O)C(=O)N[C@@H](CC(C)C)C(=O)O` (Cyclohexanecarbonyl-ID(Pyrrolidide)DL-OH), the pIC50 was 5.82.

The molecule `CCC(CC)C(=O)N[C@H](C(=O)N[C@@H](CCC(=O)N1CCCC1)C(=O)N[C@@H](CC(=O)O)C(=O)N[C@@H](CC(C)C)C(=O)O)C(C)(C)C` ({Butanoyl(2-Et)}-[Tle]E(Pyrrolidide)DL-OH) showed a pIC50 of less than 3.00.

`CCC(CC)C(=O)N[C@H](C(=O)N[C@@H](CC(=O)N1CCCC1)C(=O)N[C@@H](CC(=O)O)C(=O)N[C@H](CO)CC(C)(C)C)C(C)(C)C` gave a pIC50 of 5.72.

With `CCC(CC)C(=O)N[C@@H](CCCCN)C(=O)N[C@@H](CC(=O)N1CCCC1)C(=O)N[C@@H](CC(=O)O)C(=O)N[C@@H](CC(C)C)C(=O)O` ({Butanoyl(2-Et)}-KD(Pyrrolidide)DL-OH), the pIC50 was 4.85.

As to `CCC(CC)C(=O)N[C@H](C(=O)N[C@@H](CC(=O)N1CCCC1)C(=O)N[C@@H](CCC(=O)O)C(=O)N[C@@H](CC(C)C)C(=O)O)C(C)(C)C` ({Butanoyl(2-Et)}-[Tle]D(Pyrrolidide)EL-OH), the pIC50 was less than 3.00.

In turn, `CCC(CC)C(=O)N[C@H](C(=O)N[C@@H](CC(=O)N1CCCC1)C(=O)N[C@@H](CC(=O)O)C(=O)NC(CO)CO)C(C)(C)C` had a negative-log IC50 (pIC50) of less than 3.00.

On to `CC(C)C[C@H](NC(=O)[C@H](CC(=O)O)NC(=O)[C@H](CC(N)=O)NC(=O)[C@@H](N)C(C)C)C(=O)O` (H-VNDL-OH), for which the pIC50 was less than 2.70.

In turn, H-GAVVNDL-OH had a pIC50 of 3.66.

`CCC(CC)C(=O)N[C@H](C(=O)N[C@@H](CC(N)=O)C(=O)N[C@@H](CC(=O)O)C(=O)N[C@@H](CC(C)C)C(=O)O)C(C)(C)C` ({Butanoyl(2-Et)}-[Tle]NDL-OH) had a pIC50 of 4.00. Against the preceding molecule, the pIC50 is 0.34 log units higher.

Consider `CCC(CC)C(=O)N[C@H](C(=O)N[C@@H](CC(=O)N1CCCC1)C(=O)N[C@@H](CC(=O)O)C(=O)NCCC(C)(C)C)C(C)(C)C`, for which the pIC50 was 4.72.

As to `CC(C)C[C@H](NC(=O)[C@H](CC(=O)O)NC(=O)[C@H](CC(N)=O)NC(=O)[C@@H](NC(=O)[C@@H](NC(=O)[C@H](C)NC(=O)CNC(=O)[C@H](C)NC(=O)[C@@H](N)Cc1ccc(O)cc1)C(C)C)C(C)C)C(=O)O`, the pIC50 was 4.42.

As to `CCC(CC)C(=O)N[C@@H](CC(=O)O)C(=O)N[C@@H](CC(=O)N1CCCC1)C(=O)N[C@@H](CC(=O)O)C(=O)N[C@@H](CC(C)C)C(=O)O` ({Butanoyl(2-Et)}-DD(Pyrrolidide)DL-OH), the pIC50 was 5.21. Against the preceding molecule, the pIC50 is 0.79 log units higher.

In turn, H-AVVNDL-OH had a pIC50 of 3.72. Against the preceding molecule, the pIC50 is 1.49 log units lower.

For H-AGAVVNDL-OH, the pIC50 is 3.55.

The molecule `CCC(CC)C(=O)N[C@@H](C)C(=O)N[C@@H](CC(=O)N1CCCC1)C(=O)N[C@@H](CC(=O)O)C(=O)N[C@@H](CC(C)C)C(=O)O` ({Butanoyl(2-Et)}-AD(Pyrrolidide)DL-OH) had a pIC50 of 4.96.

The molecule H-YAGAVVND-OH had a pIC50 of less than 2.70.

`CCNC(=O)C[C@H](NC(=O)[C@@H](NC(=O)C(CC)CC)C(C)(C)C)C(=O)N[C@@H](CC(=O)O)C(=O)N[C@@H](CC(C)C)C(=O)O` ({Butanoyl(2-Et)}-[Tle]D(NHEt)DL-OH): the pIC50 is 5.16.

Turning to `CC[C@H](C)[C@H](NC(=O)[C@@H](N)C(C)C)C(=O)N[C@@H](CC(=O)N1CCCC1)C(=O)N[C@@H](CC(=O)O)C(=O)N[C@@H](CC(C)C)C(=O)O` (H-VID(Pyrrolidide)DL-OH), the pIC50 was 4.89.

`CC[C@H](C)[C@H](NC(=O)C(C)C)C(=O)N[C@@H](CC(=O)N1CCCC1)C(=O)N[C@@H](CC(=O)O)C(=O)N[C@@H](CC(C)C)C(=O)O` (Isobutyryl-ID(Pyrrolidide)DL-OH) had a pIC50 of 5.00.

`CCC(CC)C(=O)N[C@H](C(=O)N[C@@H](CC(=O)N1CCCC1)C(=O)N[C@@H](C)C(=O)N[C@@H](CC(C)C)C(=O)O)C(C)(C)C` ({Butanoyl(2-Et)}-[Tle]D(Pyrrolidide)AL-OH) showed a pIC50 of less than 3.00.

`CCC(CC)C(=O)N[C@H](C(=O)N[C@@H](CCC1CCCC1)C(=O)N[C@@H](CC(=O)O)C(=O)N[C@@H](CC(C)C)C(=O)O)C(C)(C)C` gave a pIC50 of 4.19.

The molecule `CCC(CC)C(=O)N[C@H](C(=O)N[C@@H](CC(=O)N1CCCCC1)C(=O)N[C@@H](CC(=O)O)C(=O)N[C@@H](CC(C)C)C(=O)O)C(C)(C)C` ({Butanoyl(2-Et)}-[Tle]D(Piperidide)DL-OH) had a pIC50 of 5.89. This pIC50 lies 1.70 log units higher than the previous one.

A further experiment deals with T1, Ribonucleoside-diphosphate reductase large subunit (Homo sapiens, UniProt P23921).
T1 sequence (P23921 whole entry): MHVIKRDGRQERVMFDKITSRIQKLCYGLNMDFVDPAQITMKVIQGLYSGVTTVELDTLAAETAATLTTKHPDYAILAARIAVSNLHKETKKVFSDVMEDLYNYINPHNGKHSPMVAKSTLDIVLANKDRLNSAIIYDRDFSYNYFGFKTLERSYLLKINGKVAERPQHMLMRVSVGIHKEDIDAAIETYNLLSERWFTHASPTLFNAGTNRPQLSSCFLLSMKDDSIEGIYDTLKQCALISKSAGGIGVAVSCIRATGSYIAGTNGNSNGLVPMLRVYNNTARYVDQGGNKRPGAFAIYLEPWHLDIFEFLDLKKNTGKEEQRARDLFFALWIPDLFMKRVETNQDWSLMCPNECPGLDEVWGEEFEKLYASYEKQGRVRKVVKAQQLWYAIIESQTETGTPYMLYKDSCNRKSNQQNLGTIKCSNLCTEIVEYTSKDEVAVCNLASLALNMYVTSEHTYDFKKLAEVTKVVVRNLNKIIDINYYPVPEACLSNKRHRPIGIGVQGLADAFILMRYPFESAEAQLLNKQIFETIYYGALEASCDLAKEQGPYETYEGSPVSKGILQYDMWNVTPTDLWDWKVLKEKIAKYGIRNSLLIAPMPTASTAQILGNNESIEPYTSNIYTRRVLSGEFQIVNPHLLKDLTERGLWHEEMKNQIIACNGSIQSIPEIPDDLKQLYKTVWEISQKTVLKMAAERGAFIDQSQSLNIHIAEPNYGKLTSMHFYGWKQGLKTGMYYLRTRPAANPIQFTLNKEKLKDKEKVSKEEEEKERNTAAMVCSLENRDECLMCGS
The experiment is described as follows: Tested for inhibition of human ribonucleotide reductase.
Regarding `CCC(CC)C(=O)N[C@H](C(=O)N[C@@H](CC(=O)N1CCCC1)C(=O)N[C@@H](CC(=O)O)C(=O)N[C@@H](CC(C)C)C(=O)O)[C@@H](C)CC` ({Butanoyl(2-Et)}-ID(Pyrrolidide)DL-OH), the pIC50 is less than 3.00.

`CCC(CC)C(=O)N[C@H](C(=O)N[C@@H](CC(=O)N1CCCC1)C(=O)N[C@@H](CC(=O)O)C(=O)N[C@@H](CC(C)C)C(=O)O)C(C)(C)C` ({Butanoyl(2-Et)}-[Tle]D(Pyrrolidide)DL-OH) gave a pIC50 of less than 3.00.
